Experimental data published in ChEMBL document CHEMBL5653617, “Inhibition of BRD4 attenuates tumor cell self-renewal and suppresses stem cell signaling in MYC driven medulloblastoma” (Oncotarget, 2014).
Activity calls are given as the source filed them.

Legend:
[1] = tested on: Daoy; assay: Antitumor activity against human Daoy cells xenografted in athymic nude mice assessed as inhibition of proliferation at 50 mg/kg, ip measured after 5 days by Ki67 staining based analysis; assay type: functional, organism-based; conditions: time 5.0 day
Outline: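 Daoy cells (1.0×10^7 in PBS) injected into the flank of athymic nude mice. Once tumors were palpable, drug given 50 mg/kg i.p. with DMSO as vehicle control. Animals were sacrificed after a 5-day treatment. Tumors were assessed by Ki67 IHC and by senescence-associated β-galactosidase staining.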

[2] = tested on: Medulloblastoma cell; assay: Cytotoxicity against patient-derived Medulloblastoma cells assessed as reduction in cell viability at 300 nM by LDH assay; assay type: functional, cell-based; conditions: Homo sapiens
Outline: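 Primary tumor slices cultured as described and treated daily from day 5 with DMSO, 300 nM drug, or mitomycin C (50 ug/mL). Spent medium was collected at each change and stored at -80 °C. LDH activity was measured by kit and normalized to the mitomycin C treatment.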

[3] = Toxicity in athymic nude mouse xenografted with human Daoy cells assessed as change in body weight at 50 mg/kg, ip administered 5 days a week for 4 weeks and measured after 20 days; assay type: organism-based; conditions: in vivo, 1152 h, time 48 day
Outline: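 Daoy cells (1.0×10^7 in PBS) injected into the flank of athymic nude mice. Dosing began once tumors were palpable, at a mean of 52 days post inoculation. 50 mg/kg i.p. or DMSO vehicle given 5 days/week for 4 weeks, n=10, with tumors followed a further 20 days. Volume by caliper as π/6 × L × W × H. Body weight recorded 3 times weekly.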

[4] = target: Bromodomain-containing protein 4 (Homo sapiens) (UniProt O60885); conditions: UW228, dose 300.0 nM
[5] = target: Bromodomain-containing protein 4 (Homo sapiens) (UniProt O60885); conditions: D425 Med, dose 300.0 nM
[6] = target: Bromodomain-containing protein 4 (Homo sapiens) (UniProt O60885); conditions: D458 Med, dose 300.0 nM
[7] = tested on: D283 Med; assay: Suppression of human D283 Med cells self-renewal cultured in serum free condition assessed as reduction in formation of new neurosphere at 300 nM; assay type: functional, cell-based
Outline: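 Cells grown as neurospheres in serum-free medium for 48 h, dissociated, and seeded in a limiting dilution from 1000 to 1 cell/well, with 300 nM drug or DMSO. After 7 days in serum-free culture, neurospheres per well counted and plotted against cells seeded.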

[8] = target: Bromodomain-containing protein 4 (Homo sapiens) (UniProt O60885); conditions: D283 Med, dose 300.0 nM
[9] = tested on: Daoy; assay: In vivo inhibition of BRD4 in athymic nude mouse xenografted with human Daoy cells assessed as reduction in SOX2 protein expression in tumor at 50 mg/kg, ip measured after 5 days by immunofluorescence analysis; assay type: functional, organism-based; conditions: time 5.0 day
Outline: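 Tumors from Daoy flank xenografts in nude mice treated 50 mg/kg i.p. or DMSO vehicle for 5 days, then sacrificed. SOX2 protein detected by immunofluorescence on tumor sections.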

[10] = target: Bromodomain-containing protein 4 (Homo sapiens) (UniProt O60885); conditions: D283 Med, dose 300.0 nM; remark: listed apart in the source
[11] = tested on: Daoy; assay: Induction of senescence in human Daoy cells assessed as increase in p16 mRNA expression at 300 nM by RT-qPCR analysis; assay type: functional, cell-based
Outline: (§1)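 Cells treated with 300 nM drug or DMSO. p16, p21 and p27 mRNA measured by TaqMan qPCR with ΔΔCt quantitation, in triplicate.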

[12] = target: Bromodomain-containing protein 4 (Homo sapiens) (UniProt O60885); conditions: D283 Med, dose 300.0 nM; remark: listed apart in the source
[13] = target: Bromodomain-containing protein 4 (Homo sapiens) (UniProt O60885); conditions: D458 Med, dose 300.0 nM; remark: listed apart in the source
[14] = tested on: Daoy; assay: Downregulation of CDC25B gene expression in human Daoy cells at 300 nM by GSEA method; assay type: functional, cell-based
Outline: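 Daoy cells treated with DMSO or 300 nM drug. RNA extracted and hybridized to Affymetrix HG-ST2.0 arrays. Analysis in R/Bioconductor with gene set enrichment analysis. Regulated transcripts defined as p < 0.05, FDR < 0.05, fold change < 0.67 (down) or > 1.5 (up).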

[15] = tested on: D425 Med; assay: Inhibition of colony formation in human D425 Med cells at 100 to 300 nM incubated for 8 to 11 days by NBT staining based methyl cellulose colony growth assay; assay type: functional, cell-based; conditions: dose 100-300 nM, time 8-11 day
Outline: (§2)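 500 cells/well suspended in DMEM with methyl cellulose (1.3% final) containing 150 or 300 nM drug or DMSO, plated in triplicate. Colonies formed over 8–11 days, then stained with NBT (1 mg/ml) for 24 h at 37 °C. Colonies of ≥50 cells counted.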

[16] = tested on: D283 Med; assay: Induction of cell cycle arrest in human D283 Med cells assessed as G2/M phase cells at 300 nM incubated for 48 hrs by flow cytometry analysis (reference value: 55.70 +/- 1.50 %); assay type: functional
[17] = tested on: D425 Med; assay: Induction of cell cycle arrest in human D425 Med cells assessed as S phase cells at 300 nM incubated for 48 hrs by flow cytometry analysis (reference value: 28.96 +/- 0.89%); assay type: functional
[18] = target: Bromodomain-containing protein 4 (Homo sapiens) (UniProt O60885); conditions: D458 Med, dose 300.0 nM; remark: listed apart in the source
[19] = tested on: Daoy; assay: Induction of cell cycle arrest in human Daoy cells assessed as G2/M phase cells at 300 nM incubated for 48 hrs by flow cytometry analysis (reference value: 33.94 +/- 1.46%); assay type: functional
[20] = tested on: Daoy; assay: Inhibition of E2F1 activity in human Daoy cells at 100 to 300 nM by luciferase based reporter assay; assay type: functional, cell-based; conditions: dose 100-300 nM
Outline: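 Cignal pathway reporter system using an E2F1-responsive luciferase reporter. Cells seeded in 24-well plates and transfected with Surefect. DMSO or drug added 8 h later, then incubated a further 24 h before luciferase readout.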

[21] = tested on: D458 Med; assay: Induction of cell cycle arrest in human D458 Med cells assessed as accumulation of cells at G1 phase at 300 nM incubated for 48 hrs by flow cytometry analysis (reference value: 35.85 +/- 1.37%); assay type: functional
[22] = tested on: Daoy; assay: Induction of senescence in human Daoy cells assessed as increase in p21 mRNA expression at 300 nM by RT-qPCR analysis; assay type: functional, cell-based; outline: as §1
[23] = target: Bromodomain-containing protein 4 (Homo sapiens) (UniProt O60885); conditions: D425 Med, dose 300.0 nM; remark: listed apart in the source
[24] = tested on: Daoy; assay: In vivo inhibition of BRD4 in athymic nude mouse xenografted with human Daoy cells assessed as reduction in SOX2 mRNA expression in tumor at 50 mg/kg, ip measured after 5 days by RT-qPCR analysis; assay type: functional, organism-based; conditions: time 5.0 day
Outline: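 Xenograft tumors from mice dosed 50 mg/kg i.p. or DMSO vehicle, n = 3 each. SOX2 mRNA measured by TaqMan qPCR with ΔΔCt quantitation, in triplicate.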

[25] = tested on: D283 Med; assay: Inhibition of colony formation in human D283 Med cells at 100 to 300 nM incubated for 8 to 11 days by NBT staining based methyl cellulose colony growth assay; assay type: functional, cell-based; conditions: dose 100-300 nM, time 8-11 day; outline: as §2

Cc1sc2c(c1C)C(c1ccc(Cl)cc1)=N[C@@H](CC(=O)OC(C)(C)C)c1nnc(C)n1-2
16.813%: Activity [19]
46.86%: Activity [21]
53.216%: Activity [16]
Non-Toxic: Activity [3]
28.636%: Activity [17]
inactive: Activity [2]
active: Activity [1] | inhibition [4] | inhibition [5] | inhibition [6] | Activity [7] | inhibition [8] | inhibition [9] | inhibition [10] | Activity [11] | inhibition [12] | inhibition [13] | Activity [14] | inhibition [15] | inhibition [18] | inhibition [20] | Activity [22] | inhibition [23] | inhibition [24] | inhibition [25]
